An excerpt weighted towards active compounds, which were near 1.8% of everything screened.
NSD2 inh – blocks human histone methyltransferase NSD2 | AID 743445 | NSD2 peptide methylation, AlphaScreen, 120 min | inhibition, % at 12.5 µM | actives 0.54% (n = 310,000); in the data active = inhibition above about 50%
Casp6 inh – caspase-6 (human) enzyme inhibition; P55212; purified caspase-6, Z-VEID-R110 cleavage fluorescence; inhibition, % at 12.5 µM; actives 0.53% (n = 350,000); AID 686996;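 active = mean inhibition across replicates at least about 35%, with every replicate also reaching that limit, limit read from the data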;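 note: 0% = median of neutral control wells and 100% = no fluorescence left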
Target sequence (P55212 24-179 limits assumed): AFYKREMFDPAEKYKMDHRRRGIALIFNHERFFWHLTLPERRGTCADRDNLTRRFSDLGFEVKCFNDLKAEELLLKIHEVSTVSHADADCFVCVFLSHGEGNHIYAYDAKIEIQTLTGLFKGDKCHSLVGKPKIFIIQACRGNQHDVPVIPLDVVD
Target sequence (P55212 194-293 limits assumed): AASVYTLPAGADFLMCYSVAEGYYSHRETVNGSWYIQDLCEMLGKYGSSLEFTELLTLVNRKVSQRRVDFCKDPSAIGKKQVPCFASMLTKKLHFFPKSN
TDP2 inh – TDP2 (human) inhibition, absorbance primary screen; inhibition, % at 12.8 µM; actives 0.34% (n = 370,000); recombinant TDP2, T5PNP hydrolysis, p-nitrophenol absorbance 415 nm; O95551;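 active = inhibition above the mean of all tested compounds plus 3 SD, set per campaign, cut at about 25% in these data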;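 note: 0% = DMSO with enzyme and 100% = buffer with substrate but no TDP2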
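Assay system: recombinant human TDP2 / Reagent: T5PNP substrate at 5 mM, a TopII-DNA adduct mimic / Measured by: epi absorbance from released p-nitrophenol / Evaluation: % inhibition relative to enzyme-containing and enzyme-free wells / Control set: enzyme-free and DMSO wells / Replicates: each compound tested once, singlicate / Schedule: enzyme reaction with compound for 2 h at 37 °C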
MBD2 DNA inh – blocks human MBD2 binding to methylated DNA | Q9UBB5 | TR-FRET, MBD2 binding to methylated oligonucleotide | inhibition, % at 4.4 µM | actives 0.31% (n = 370,000) | AID 686964; in the data active = inhibition above about 13%
Target sequence (Q9UBB5 whole entry, looked up): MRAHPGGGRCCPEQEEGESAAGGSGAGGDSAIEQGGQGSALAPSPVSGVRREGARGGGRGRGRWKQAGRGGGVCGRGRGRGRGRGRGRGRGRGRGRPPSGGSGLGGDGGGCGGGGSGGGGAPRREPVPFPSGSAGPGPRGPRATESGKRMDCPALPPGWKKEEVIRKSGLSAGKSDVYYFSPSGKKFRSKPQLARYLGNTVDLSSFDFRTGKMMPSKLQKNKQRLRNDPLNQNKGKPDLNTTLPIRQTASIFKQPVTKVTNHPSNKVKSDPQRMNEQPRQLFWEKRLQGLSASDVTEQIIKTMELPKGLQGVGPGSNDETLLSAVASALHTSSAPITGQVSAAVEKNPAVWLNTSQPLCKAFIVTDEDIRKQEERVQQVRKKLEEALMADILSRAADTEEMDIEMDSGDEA
UHRF1 binding – human UHRF1 methylated DNA binding inhibitors; inhibition, % at 4.4 µM; Q96T88; UHRF1 binding to methylated oligo, TR-FRET; actives 0.75% (n = 370,000); in the data active = inhibition above about 21%;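 note: UHRF1 SRA domain binding a hemimethylated CpG hairpin DNA probe; 0% = median of test compound wells and 100% = reference inhibitor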
LEDGF integ inh – blocks HIV-1 LEDGF/p75-dependent DNA integration. AID 743269. inhibition, % at 3.7 µM. actives 0.64% (n = 370,000). TR-FRET IN-LEDGF/p75 DNA integration, Eu/Cy5;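 active = inhibition above the screen-wide mean plus 3 SD, cut at about 13% in these data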;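 note: signal is the Cy5 over europium emission ratio at 671 and 618 nm; 0% = plate median of compound wells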
Alpha artifact – AlphaScreen assay artifact in NSD2 counter-screen; shares compounds with NSD2 inh; actives 9.4% (n = 1,500); AlphaScreen artifact counterscreen, preloaded methylated H4 peptide; AID 1053174; AC35, µM (top dose mostly 10 µM), for inactives: at the top dose activity change, negative = signal loss; call rule not given here
* marks the source's active call; other numbers are inactive results; / = no result shown; ! = not confirmed by another sample.

SMILES | NSD2 inh | Casp6 inh | TDP2 inh | MBD2 DNA inh | UHRF1 binding | LEDGF integ inh | Alpha artifact
CCN(CC)CCNC(=O)c1cc2cc(Br)ccc2s1 | 56* | / | -17 | -6 | -3 | -1 | -4%
C[C@@H]1CN([C@@H](C)CO)C(=O)c2c(c3ccccc3n2C)-c2ccccc2CO[C@H]1CN(C)C(=O)Nc1ccc(-c2ccccc2)cc1 | / | -1 | / | / | / | / | /
O=C(Nc1nnc(SCc2cccc3ccccc23)s1)C1COc2ccccc2O1 (stereo not drawn) | 63* | -3 | 7 | 4 | 6 | 0 | -1%
CCN(CC)S(=O)(=O)c1ccc(-c2cn3cc(Cl)ccc3n2)cc1 | 77* | 1 | 11 | 1 | 3 | 2 | 2%
CC(C)NC(=O)Nc1ccc2c(c1)CC(=O)N([C@H](C)CO)C[C@@H](C)[C@@H](CN(C)Cc1ccccc1)O2 | / | 1 | / | / | / | / | /
Cc1ccc(S(=O)(=O)N2CCN(C(=O)C(F)(F)F)C2c2ccc(N(C)C)cc2)cc1 (stereo not drawn) | 122* | -1 | 11 | 1 | -1 | -3 | -3%
COc1ccccc1NC1C=CS(=O)(=O)C1 (stereo not drawn) | 97* | / | 13 | 5 | 1 | -4 | -5%
COc1cc(C(=O)NC2CCN(C)CC2)ccc1Nc1ncc2c(n1)N(Cc1ccccc1)CCC(=O)N2C | / | -64 | 5 | -3 | -2 | -2 | /
CCCc1nc2ccc(Cl)cn2c1Cc1ccccc1OC | / | -7 | -19 | 5 | 18 | 4 | /
CCOC(=O)N1CCN(C(=S)NCCOC)CC1 | 69* | / | 5 | -6 | 1 | 2 | 1%
CCCCCCNc1c([N+](=O)[O-])cc(C)cc1[N+](=O)[O-] | 53* | / | -15 | -5 | -2 | 0 | 9.9µM*
O=C(NNC(=O)c1cccs1)c1ccc(Cl)c([N+](=O)[O-])c1 | 54* | 1 | -2 | 2 | 5 | 0 | -6%
CCCc1cc(Nc2cccc(OCC)c2)n2ncnc2n1 | 0 | / | 4 | 4 | -2 | 0 | /
O=C(NCc1cccc(CNC(=O)C(=O)NCC2CCCO2)c1)C(=O)NCC1CCCO1 (stereo not drawn) | -3 | -3 | -6 | -1 | 1 | -2 | /
O=C(NCc1cccnc1)c1ccc2c(c1)OCO2 | 66* | 3 | -2 | 5 | 3 | -1 | -3%
CCN(CC)CCNc1ncnc2c1sc1nc(N3CCCC3)c3c(c12)CC(C)(C)OC3 | 80* | 1 | -16 | 7 | 23* | 3 | -15%
CCCn1c(SCC(=O)c2cc(C)n(-c3ccc4c(c3)OCO4)c2C)n[nH]c1=O | 10 | 13 | -1 | 2 | -1 | 0 | /
CCNC(=O)Cc1ccc(NS(=O)(=O)c2ccc(F)cc2)cc1 | 109* | / | -4 | 5 | 0 | -2 | -2%
CCCc1cc(Nc2ccccc2C)n2ncnc2n1 | 57* | 0 | 10 | 3 | 0 | -1 | -1%
O=C(Nc1ccc(N2CCOCC2)cc1N1CCOCC1)c1ccc([N+](=O)[O-])cc1 | 0 | / | 8 | 1 | 1 | -1 | /
COc1ccc2c(C#N)c3ccccn3c2c1 | 52* | 62* | 14 | 3 | 3 | 0 | 9%
O=C(C[C@@H]1CC[C@H](NC(=O)C2CCC2)[C@@H](CO)O1)NC1CCC1 | / | 9 | / | / | / | / | /
COc1cccc(CNC(=O)CSc2nnc3c(n2)[nH]c2ccccc23)c1 | 56* | -6 | -7 | -7 | -4 | 2 | 3%
COCC#Cc1cnc2c(c1)C(=O)N([C@@H](C)CO)C[C@H](C)[C@H](CN(C)C(C)=O)O2 | / | 1 | / | / | / | / | /
O=C(CSc1nc(-c2ccccc2)c(-c2ccccc2)o1)N1CCCCC1 | 69* | 1 | -17 | -2 | 2 | 6 | -5%
SMILES | NSD2 inh | Casp6 inh | TDP2 inh | MBD2 DNA inh | UHRF1 binding | LEDGF integ inh | Alpha artifact
CCCN(CCC)CCCNC(=O)c1ccc(CS(=O)(=O)c2c(Cl)cccc2Cl)o1 | 63* | -23 | -4 | -2 | -1 | 5 | -5%
Cc1noc(C)c1S(=O)(=O)N(C)C[C@H]1Oc2ccc(NC(=O)NC3CCCCC3)cc2CC(=O)N([C@@H](C)CO)C[C@@H]1C | / | 0 | / | / | / | / | /
CCNc1nc(NCC)n2c(SCC(=O)Nc3ccc(F)cc3)nnc2n1 | 5 | 26 | -10 | 5 | 17 | 3 | /
CC12CC3(C)CC(C)(C1)CC(C(=O)NC1=NCCS1)(C2)C3 | 121* | / | -8 | 2 | -2 | 3 | -4%
Cn1c(=O)c2c(-c3ccccc3)n(Cc3cccnc3)cc2n(C)c1=O | 53* | / | -3 | -5 | 1 | 0 | -4%
CCOC(=O)C1=C(C)N(C)C(=S)NC1c1ccccc1Cl (stereo not drawn) | 96* | / | -5 | -4 | -1 | -2 | 1%
O=C(c1cccc(F)c1)N1CC[C@H]2[C@H](CO)Nc3ccc(-c4ccccc4)cc3[C@H]21 | / | 1 | / | / | / | / | /
C[C@@H]1CN([C@@H](C)CO)C(=O)c2cc(NS(=O)(=O)c3ccc(F)cc3)ccc2O[C@@H](C)CCCCO[C@H]1CN(C)C(=O)c1ccncc1 | / | -6 | / | / | / | / | /
CC(C)C#Cc1cnc2c(c1)C(=O)N([C@H](C)CO)C[C@@H](C)[C@H](CN(C)C(=O)Cc1ccccn1)O2 | / | 0 | / | / | / | / | /
COc1cc(/C=N/N=C2/C(=O)Nc3ccccc32)ccc1O | 22 | / | 1 | -3 | -13 | -6 | /
O=C(C1CC1)N1CCc2[nH]c3ccccc3c2C1 | 100* | / | 0 | -4 | -5 | 0 | -3%
Cc1ccccc1C1=C/C(=C(\SS/C(C(=O)c2ccc(OCC(=O)O)c(Cl)c2Cl)=C2\C=C(c3ccccc3C)SS2)C(=O)c2ccc(OCC(=O)O)c(Cl)c2Cl)SS1 | 53* | 46* | -18 | 5 | 1 | 4 | 5.2µM*
O=C(Cc1ccncc1)Nc1ccc2c(c1)[C@@H]1C[C@H](CC(=O)NC3CCCC3)O[C@H](CO)[C@@H]1O2 | / | -1 | / | / | / | / | /
Cc1ccc(C2=NC(=O)/C(=C/c3cc(O)c(O)c(Br)c3)S2)cc1 | 120* | 79* | -6 | 38* | 50* | 89* | 8.2µM*
CC1CN(C(=O)COC(=O)/C=C/c2ccccc2)CC(C)O1 (stereo not drawn) | 61* | -2 | 8 | 4 | -2 | -2 | -4%
O=C(NC1CCCC1)N1CC(=O)N2[C@H](CO)[C@@H](c3ccc(-c4cccnc4)cc3)[C@@H]2C1 | / | 1 | / | / | / | / | /
N=C1S/C(=C\c2ccc(-c3ccccc3C(=O)O)o2)C(=O)N1c1ccc2c(c1)OCO2 | 99* | 20 | -9 | 7 | 23* | -1 | -4%
O=C(Nc1ccccc1-c1ccccc1)c1cccc(C(F)(F)F)c1 | -5 | / | -9 | 0 | 5 | -2 | /
O=C1CN(S(=O)(=O)c2cc(Br)ccc2Br)CCN1 | -3 | 3 | -8 | -2 | -1 | 0 | /
O=S(=O)(N[C@H]1CC[C@H](CCn2cc(C3(O)CCCC3)nn2)O[C@@H]1CO)c1ccc(Cl)cc1 | / | 2 | / | / | / | / | /

High-throughput results deposited in PubChem by several laboratories.
